We go through 1 compound from ChEMBL document CHEMBL3763045, “Design, Synthesis, and Pharmacological Evaluation of Novel N-Acylhydrazone Derivatives as Potent Histone Deacetylase 6/8 Dual Inhibitors” (J Med Chem, 2016).

Calls of active or inactive are those of the source. No cut-off for these calls is given here.

One series deals with Histone deacetylase 2 (Homo sapiens, UniProt Q92769). The series can be described thus: Inhibition of recombinant human HDAC2 by fluorimetry.
In series [1] the test system is HepG2. Briefly: Antiproliferative activity against human HepG2 cells assessed as reduction in cell viability at 40 uM after 48 hrs by MTS assay. Format: functional, cell-based. A general note: Formazan colour is commonly taken as a measure of viable cells.
A short description of series [2]: Chemical stability of the compound in acidic buffer assessed as compound recovery at pH 2 after 4 hrs by HPLC-PDA analysis. It is filed as physicochemical. The following applies: acidic buffer, pH 2; read-out: Drug recovery. In outline: (§1)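 Compounds stirred in pH 7.4 or pH 2 buffer at 37 °C for 240 min; percentage of compound recovered followed over time (30 min and 4 h points). Triplicate runs, values averaged.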

Series [3] can be described thus: Antiproliferative activity against human HT144 cells assessed as reduction in cell viability after 48 hrs by MTS assay. It is filed as functional, cell-based. The following applies: HT-144, 48 h.
Series [4] is described as follows: Lipophilicity, logD of the compound at pH 7.4 after 4 hrs. It is filed as physicochemical. The conditions noted are these: buffer.
In series [5] the target is T1, Protein deacetylase HDAC6 (Homo sapiens) (UniProt Q9UBN7).
T1 sequence (whole entry): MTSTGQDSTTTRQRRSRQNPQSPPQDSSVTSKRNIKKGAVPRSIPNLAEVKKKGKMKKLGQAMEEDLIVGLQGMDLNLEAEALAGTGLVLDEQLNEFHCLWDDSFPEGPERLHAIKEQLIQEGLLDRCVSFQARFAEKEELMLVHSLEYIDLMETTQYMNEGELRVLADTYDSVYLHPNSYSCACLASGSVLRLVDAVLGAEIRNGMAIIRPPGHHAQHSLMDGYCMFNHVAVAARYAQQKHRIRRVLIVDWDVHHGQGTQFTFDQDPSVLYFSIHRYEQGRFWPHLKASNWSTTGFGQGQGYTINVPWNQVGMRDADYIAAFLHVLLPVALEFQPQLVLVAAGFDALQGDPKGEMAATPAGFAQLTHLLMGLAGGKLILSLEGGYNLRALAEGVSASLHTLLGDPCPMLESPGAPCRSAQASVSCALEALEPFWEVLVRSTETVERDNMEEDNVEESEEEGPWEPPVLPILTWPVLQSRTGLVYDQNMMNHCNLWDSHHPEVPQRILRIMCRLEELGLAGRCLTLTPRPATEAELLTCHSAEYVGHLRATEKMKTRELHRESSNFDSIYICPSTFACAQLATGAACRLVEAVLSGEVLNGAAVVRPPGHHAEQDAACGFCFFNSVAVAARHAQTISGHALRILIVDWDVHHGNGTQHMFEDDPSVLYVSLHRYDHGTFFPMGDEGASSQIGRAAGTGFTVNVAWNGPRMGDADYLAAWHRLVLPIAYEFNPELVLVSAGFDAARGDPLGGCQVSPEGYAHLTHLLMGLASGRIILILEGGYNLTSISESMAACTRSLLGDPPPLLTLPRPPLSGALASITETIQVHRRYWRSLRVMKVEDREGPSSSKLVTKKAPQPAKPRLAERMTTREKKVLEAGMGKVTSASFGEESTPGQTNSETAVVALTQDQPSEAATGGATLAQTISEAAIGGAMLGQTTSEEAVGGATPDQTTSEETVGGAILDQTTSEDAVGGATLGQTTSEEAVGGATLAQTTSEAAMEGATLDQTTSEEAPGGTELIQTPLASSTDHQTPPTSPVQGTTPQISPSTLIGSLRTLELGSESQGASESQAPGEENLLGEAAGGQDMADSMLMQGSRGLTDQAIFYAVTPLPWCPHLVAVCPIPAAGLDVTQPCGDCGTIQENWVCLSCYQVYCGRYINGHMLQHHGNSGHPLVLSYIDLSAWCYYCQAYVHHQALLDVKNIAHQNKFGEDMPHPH
The series can be described thus: Inhibition of HDAC6 in human A549 cells assessed as induction of tubulin acetylation at 27 to 54 nM after 24 hrs by Western blotting analysis. It is filed as cell-based. In outline:
(§2)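 Calu-1 and A549 cells treated 24 h, acetylated tubulin detected by western blot with GAPDH as loading control. DMSO vehicle control; one representative of three independent experiments.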

A further series addresses Histone deacetylase 1 (Homo sapiens, UniProt Q13547). The series can be described thus: Inhibition of recombinant human HDAC1 by fluorimetry.
Another series relates to HT-144. Briefly: Antiproliferative activity against human HT144 cells assessed as reduction in cell viability at 40 uM after 48 hrs by MTS assay. It is filed as functional, cell-based.
Series [6] addresses T1, Protein deacetylase HDAC6 (Homo sapiens). Briefly: Inhibition of HDAC6 in human Calu1 cells assessed as induction of tubulin acetylation at 27 to 54 nM after 24 hrs by Western blotting analysis. It is filed as cell-based. The following applies: Calu-1. In outline: as §2
(Immunoblotting shows a protein as a band on a membrane.)

Series [7] in a line: Aqueous solubility of the compound in buffer at pH 7.4 after 24 hrs by spectrophotometric method. It is filed as physicochemical. In outline:
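Water solubility in pH 7.4 buffer, measured spectrophotometrically by the method of Schneider and coworkers.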

Series [8] deals with Histone deacetylase (Rattus norvegicus) (UniProt Q6P6W3+Q99P99+Q99P96+Q4QQW4+Q99P97+Q5RJZ2+B1WBY8). The series can be described thus: Inhibition of HDAC in rat liver at 1 uM by fluorimetry. In outline:
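Rat liver HDAC preparation, non-selective enzyme assay, test compounds at 1 µM; % inhibition is the mean of two experiments.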

In the next series the test system is Calu-1. The series can be described thus: Inhibition of cell migration in human Calu1 cells at 27 and 54 nM after 48 hrs by scratch test. It is filed as functional, cell-based. The method in brief:
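Calu-1 migration by scratch test after 48 h treatment. DMSO vehicle control; one representative of three independent experiments.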

A short description of series [9]: Chemical stability of the compound in acidic buffer assessed as compound hydrolysis at pH 2 measured for 240 mins by HPLC-PDA analysis. It is filed as physicochemical. The following applies: pH 2, 4 h. In outline: as §1
The nature of series [10]: Chemical stability of compound in phosphate dibasic buffer assessed as compound degradation at pH 7.4 by HPLC-PDA analysis. The conditions noted are these: read-out: Drug degradation. It is filed as physicochemical. In outline:
as §1

Series [11] concerns HepG2. Briefly: Antiproliferative activity against human HepG2 cells assessed as reduction in cell viability after 48 hrs by MTS assay. It is filed as functional, cell-based. The following applies: HepG2, 48 h.
A further series deals with Histone deacetylase. Briefly: Inhibition of HDAC in rat liver by fluorimetry. The method in brief: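 Rat liver HDAC IC50 from a six-point enzyme assay, three-fold serial dilution starting at 3 µM or 1 µM depending on compound; mean of two experiments ± SD.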
Series [12] addresses T2, Protein deacetylase HDAC6 (Homo sapiens, UniProt Q9UBN7).
T2 sequence (Q9UBN7 whole entry): T1 sequence (whole entry)
The series can be described thus: Inhibition of recombinant human HDAC6 by fluorimetry.

The next series has as its system MCF7. Briefly: Antiproliferative activity against human MCF7 cells assessed as reduction in cell viability at 40 uM after 48 hrs by MTS assay. Format: functional, cell-based. In outline: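 MCF-7 cells exposed at 40 µM for 48 h, viability by MTS; ANOVA with Tukey's post-test against control.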
Series [13] is described as follows: Ionization constant, pKa of the compound in buffer measured over 3 hrs by UV spectrometry. It is filed as physicochemical.
The next series has as its target T3, Histone deacetylase 8 (Homo sapiens, UniProt Q9BY41).
T3 sequence (Q9BY41 whole entry): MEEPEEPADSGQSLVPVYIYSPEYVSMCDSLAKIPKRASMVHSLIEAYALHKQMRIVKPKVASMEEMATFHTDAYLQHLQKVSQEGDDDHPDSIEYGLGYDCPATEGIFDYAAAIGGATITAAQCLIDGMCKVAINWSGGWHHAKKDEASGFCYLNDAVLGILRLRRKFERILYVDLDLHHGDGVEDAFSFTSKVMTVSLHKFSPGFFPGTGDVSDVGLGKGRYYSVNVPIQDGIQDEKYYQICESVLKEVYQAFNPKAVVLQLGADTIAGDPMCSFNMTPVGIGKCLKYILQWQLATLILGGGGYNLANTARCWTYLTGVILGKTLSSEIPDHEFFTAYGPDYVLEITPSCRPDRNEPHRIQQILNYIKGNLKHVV
Briefly: Inhibition of recombinant human HDAC8 by fluorimetry.

Sequence of Histone deacetylase 2 (Q92769 whole entry): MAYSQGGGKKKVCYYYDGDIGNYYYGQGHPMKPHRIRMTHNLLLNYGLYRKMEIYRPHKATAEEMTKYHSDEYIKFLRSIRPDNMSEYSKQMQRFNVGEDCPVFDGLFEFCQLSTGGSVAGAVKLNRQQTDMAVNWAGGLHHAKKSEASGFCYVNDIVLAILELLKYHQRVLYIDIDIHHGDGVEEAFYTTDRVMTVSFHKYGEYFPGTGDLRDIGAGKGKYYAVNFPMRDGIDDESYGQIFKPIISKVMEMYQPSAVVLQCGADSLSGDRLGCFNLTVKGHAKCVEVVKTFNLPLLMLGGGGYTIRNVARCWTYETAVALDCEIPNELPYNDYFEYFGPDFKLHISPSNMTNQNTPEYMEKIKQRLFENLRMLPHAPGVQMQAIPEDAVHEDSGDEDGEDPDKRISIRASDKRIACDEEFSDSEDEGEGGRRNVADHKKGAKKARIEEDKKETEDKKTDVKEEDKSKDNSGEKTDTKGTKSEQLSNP
Sequence of Histone deacetylase 1 (Q13547 whole entry): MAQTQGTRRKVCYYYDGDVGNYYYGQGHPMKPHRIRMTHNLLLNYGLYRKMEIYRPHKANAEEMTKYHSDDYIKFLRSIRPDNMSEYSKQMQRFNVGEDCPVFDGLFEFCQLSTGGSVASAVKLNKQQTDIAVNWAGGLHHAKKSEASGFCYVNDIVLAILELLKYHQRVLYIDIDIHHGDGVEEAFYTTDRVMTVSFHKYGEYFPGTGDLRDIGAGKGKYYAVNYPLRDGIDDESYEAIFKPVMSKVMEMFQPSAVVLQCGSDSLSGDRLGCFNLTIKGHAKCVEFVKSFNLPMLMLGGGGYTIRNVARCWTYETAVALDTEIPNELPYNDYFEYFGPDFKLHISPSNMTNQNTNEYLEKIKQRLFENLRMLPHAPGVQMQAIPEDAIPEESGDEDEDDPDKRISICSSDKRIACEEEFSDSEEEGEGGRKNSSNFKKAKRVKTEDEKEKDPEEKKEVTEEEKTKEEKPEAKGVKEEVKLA

For orientation: IC50 means the concentration at which inhibition is half-maximal. The term logD denotes lipophilicity at a set pH, counting ionised and neutral species. The term inhibition denotes the drop in the measured response relative to a control, in per cent. Usually solubility stands for the dissolved amount per volume that the medium holds. Higher therefore signals a readily soluble substance. The pKa is the pH at which an ionisable group is half protonated. As for `CN(/N=C/c1ccc(C(=O)NO)cc1)C(=O)c1ccc(N(C)C)cc1`, the IC50 on Histone deacetylase 2 is above 3 µM; in [3], 36.1 µM; at Histone deacetylase 1, above 3 µM; with HepG2 [11] it was 24.1 µM; against Histone deacetylase, 0.018 µM; in [12], 0.027 µM. Besides, on Histone deacetylase 8, the IC50 was determined as 0.13 µM. The result in the series with HepG2 [1], in the series on HT-144 and in the series with MCF7 was Active. Besides, the remaining at 4 h in series [2] worked out at 70%. The same compound gave a log distribution coefficient (logD) at 4 h in series [4] of 0.98. The inhibition entry (in [5]; in [6]; in the series on Calu-1) was “Active” throughout. The compound further gave a solubility at 24 h in series [7] above 64 µM. The same compound registered an inhibition in series [8] of 90.4%. Further, the Stability result in [9] is listed as “Unstable”. Besides, the degraded in series [10] is above 15%. In series [13], this compound showed a pKa at 3 h of 8.1.
